Assay outcomes deposited in PubChem by several laboratories.
Compounds with a hit are over-represented: about 2.7% of the library has one in this group of screens.
ARFGAP1 inhibitor: inhibitors of rat ARFGAP1; inhibition, % at 16.5 µM; 360,000 compounds, 0.26% hits; Q62848; AID 651572; Arfgap1-stimulated ARF1 GTP hydrolysis, GDP FP detection;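 active = inhibition above a per-plate limit, mean inhibition of low control wells plus 3 SD, cut at about 25% in these data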;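 note: 0% = DMSO wells with enzyme and 100% = wells lacking Arfgap1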
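material = rat Arfgap1 catalytic domain, aa 1-136 | also added = human ARF1(Δ1-17)-GTP substrate | compound dosing = one concentration, 16.5 µM, DMSO 1.26% | times = GTP hydrolysis reaction 2 h at 25 °C | measured by = FP, GDP Alexa 633 tracer displaced from anti-GDP antibody, 620/688 nm | evaluation = percent inhibition of Arfgap1-stimulated GTP hydrolysis | replication = single well per compound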
sPLA2-III inh: Inhibits HGIII-sPLA2 liposome hydrolysis, primary screen; inhibition, % at 12.2 µM; QFRET BODIPY PC-A2 liposome hydrolysis, fluorescence; Q9NZ20; 370,000 compounds, 0.56% hits;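 active = inhibition above mean plus 3 SD of compounds lying within the high and low control bounds, cut at about 19% in these data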;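 note: 0% = median of test compound wells and 100% = no enzyme DMSO wells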
Target sequence (Q9NZ20 whole entry, looked up): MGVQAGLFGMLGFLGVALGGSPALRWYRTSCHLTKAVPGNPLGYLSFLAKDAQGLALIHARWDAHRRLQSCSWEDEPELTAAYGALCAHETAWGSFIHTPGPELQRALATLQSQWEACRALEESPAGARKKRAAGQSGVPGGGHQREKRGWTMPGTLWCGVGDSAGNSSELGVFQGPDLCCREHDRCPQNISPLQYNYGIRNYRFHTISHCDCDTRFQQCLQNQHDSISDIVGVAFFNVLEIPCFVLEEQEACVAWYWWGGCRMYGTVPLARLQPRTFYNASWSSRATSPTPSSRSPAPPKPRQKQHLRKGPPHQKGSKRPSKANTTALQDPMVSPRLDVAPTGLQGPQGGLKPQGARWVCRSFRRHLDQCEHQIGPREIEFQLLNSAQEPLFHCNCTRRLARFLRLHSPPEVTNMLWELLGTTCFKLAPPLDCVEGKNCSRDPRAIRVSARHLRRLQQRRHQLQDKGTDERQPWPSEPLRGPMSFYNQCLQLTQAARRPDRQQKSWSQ
MsrA inh: inhibits bovine methionine sulfoxide reductase A. 360,000 compounds, 0.75% hits. purified bovine MsrA, absorbance read-out. AID 651718. inhibition, % at 15.5 µM; in the data active = inhibition above about 4.5%;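 note: 0% = vehicle wells with enzyme and 100% = reference inhibitor wells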
Rev-erbA mod: modulators of human Rev-erb alpha DNA binding. Rev-erbα–FITC-DNA binding, fluorescence polarization, 90 min. activity, % at 10 µM. 370,000 compounds, 0.79% hits. AID 1259318;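 active = activity above about 14%, limit read from the data; passing the limit was not always enough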;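 note: 0% = DMSO wells with 35 nM protein and 100% = DMSO wells with 750 nM protein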
ASAP1 GAP inh: ASAP1 ArfGAP inhibition; Q9ULH1; ASAP1-stimulated ARF1 GTP hydrolysis, GDP FP detection; inhibition, % at 16.5 µM; 360,000 compounds, 0.19% hits; AID 624377; in the data active = inhibition above about 25%;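 note: 0% = vehicle with enzyme and substrate and 100% = no enzyme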
MsrA act: bovine methionine sulfoxide reductase A activation. activation, % at 10.6 µM. 360,000 compounds, 0.3% hits. purified bovine MsrA, absorbance read-out; in the data active = activation above about 7.5%;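 note: 0% = vehicle and 100% = reference activator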
NR1D1 mod conf: Rev-erb alpha (human) modulation, hit confirmation; shares compounds with Rev-erbA mod; Rev-erb alpha FITC-DNA binding, fluorescence polarization, 90 min; activation, % at 25 µM; 3,000 compounds, 61% hits;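 active = activation at or above a set limit, or at least 3 SD above the negative control mean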;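 note: 0% = 35 nM protein with DMSO and 100% = 750 nM protein high control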
RORg DNA counter: counter-screen for Rev-erb alpha modulators: RORgamma DNA binding | IC50, µM | purified RORgamma protein-FITC-DNA binding, fluorescence polarization | 910 compounds, 8% hits | shares compounds with Rev-erbA mod | AID 1259320;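 active = Compounds whose fitted half-maximal concentration for disrupting protein-DNA binding is below 10 micromolar; the record names Rev-erb in its text, so the target is in doubt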
Numbers without * were called inactive.

O=C(NC1CCCCN(Cc2cccc(C(F)(F)F)c2)C1=O)c1cccc(C(F)(F)F)c1 (stereo not drawn) was read as sPLA2-III inh 11.0 and Rev-erbA mod 0.5.
Clc1cccc(Cc2c(-c3cccc(Cl)c3)nc3ccc(Br)cn23)c1 was read as ARFGAP1 inhibitor -4.2, sPLA2-III inh -4.8, MsrA inh -0.1, Rev-erbA mod 25.9*, ASAP1 GAP inh 10.2, MsrA act -1.7 and NR1D1 mod conf 18.6*.
CC(=O)c1c(OCC(=O)O)ccc2c(C)cc(=O)oc12 was read as ARFGAP1 inhibitor 0.8, sPLA2-III inh 1.8, MsrA inh 0.9, Rev-erbA mod -2.1, ASAP1 GAP inh -2.0 and MsrA act -4.3.
`CN[C@H]1C[C@H]2c3[nH]c4cccc(-c5ccc6c(c5)OCO6)c4c3CCN2C[C@H]1[C@H](C)O` gave sPLA2-III inh -12.2 and Rev-erbA mod 5.6.
Screening O=[N+]([O-])c1cc(S(=O)(=O)Nc2ccc(Cl)cc2)ccc1N/N=C/c1ccncc1 returned ARFGAP1 inhibitor 8.3, sPLA2-III inh -3.3, MsrA inh 1.3, Rev-erbA mod -20.2, ASAP1 GAP inh -6.9 and MsrA act -4.6.
`COC(=O)[C@]12C[C@H](CC(=O)NCCCCc3ccccc3)C(=O)N(Cc3ccc(Cl)cc3Cl)C1=C[C@H](COCc1ccccc1)O[C@@H]2C` gave sPLA2-III inh -18.6 and Rev-erbA mod 4.6.
Screening O=C(Nc1ccon1)c1ccc(N2CCCCC2)c([N+](=O)[O-])c1 returned ARFGAP1 inhibitor -2.0, sPLA2-III inh -0.1, MsrA inh -0.4, Rev-erbA mod 2.3, ASAP1 GAP inh -4.1 and MsrA act -1.9.
`N#CCC[C@@H]1CC[C@]2(CCCN(S(=O)(=O)c3ccccc3)C2)O1` gave sPLA2-III inh 16.9 and Rev-erbA mod 7.6.
Screening COCCNC(=O)C[C@H]1CC[C@H]2[C@@H](COc3ccc(NC(=O)Nc4cccc(F)c4)cc3C(=O)N2C)O1 returned sPLA2-III inh -15.1 and Rev-erbA mod 12.0.
Screening O=C(Nc1nc2ccsc2c(=O)s1)c1ccc(Cl)cc1 returned ARFGAP1 inhibitor 10.5, sPLA2-III inh 4.1, MsrA inh -0.6, Rev-erbA mod 109.7*, ASAP1 GAP inh -8.1, MsrA act -3.3, NR1D1 mod conf 44.0* and RORg DNA counter >40.
`Cc1ccccc1C(=O)N=c1ccn(-c2nc3ccccc3nc2NS(=O)(=O)c2ccc(F)cc2)cc1` gave ARFGAP1 inhibitor 1.9, sPLA2-III inh 5.5, MsrA inh 1.2, Rev-erbA mod 35.3*, ASAP1 GAP inh -1.4, MsrA act -3.7, NR1D1 mod conf 91.8* and RORg DNA counter >40.
Screening O=C(Nc1ccc2c(c1)COC2=O)c1ccc(Cl)c(Cl)c1 returned ARFGAP1 inhibitor -10.2, sPLA2-III inh -3.8, MsrA inh -0.6, Rev-erbA mod 47.9*, ASAP1 GAP inh 9.1, MsrA act -3.5 and NR1D1 mod conf 27.2*.
CCC(C)[C@H](NC(=O)OC(C)(C)C)C(=O)N/N=C/c1ccc2cc(OC)ccc2n1 (stereo partly drawn) was read as ARFGAP1 inhibitor 3.1, sPLA2-III inh 3.7, MsrA inh 1.2, Rev-erbA mod -7.5, ASAP1 GAP inh -14.8 and MsrA act -0.1.
Screening COc1ccc(-c2nnc3ccc(SCC(=O)Nc4nc5ccc(C)cc5s4)nn23)cc1OC returned ARFGAP1 inhibitor -4.0, sPLA2-III inh -1.5, MsrA inh -0.9, Rev-erbA mod 25.1*, ASAP1 GAP inh 7.5, MsrA act -2.8 and NR1D1 mod conf 25.9*.
COc1ccc(C2=NN(C(=O)CSc3nc(=O)n4cc(C)ccc4n3)C(c3ccc(C)cc3)C2)cc1 (stereo not drawn) was read as ARFGAP1 inhibitor 6.7, sPLA2-III inh 0.1, MsrA inh -0.3, Rev-erbA mod 57.5*, ASAP1 GAP inh 1.7, MsrA act -3.4 and NR1D1 mod conf 19.8*.
